In ChEMBL document CHEMBL5055647, “Identification and Biological Activity of NFAT-133 Congeners from Streptomyces pactum” (J Nat Prod, 2021):
Active and inactive are the calls of the source. The rule behind the calls is not given here.

Tests used:
Escherichia coli = experiment: Antibacterial activity against Escherichia coli ATCC 11775 by Whatman paper based disk diffusion assay; type: functional, organism-based
Method in brief: (§1)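 Test strains grown overnight in LB at 30 °C, 200 rpm; 100 μL culture mixed into 10 mL warm 0.7% LB soft agar and plated. Paper disks loaded with 10 μL of 10 mM compound solution, plates incubated at 37 °C; activity judged by presence and diameter of inhibition zone. Ampicillin (2 mg/mL) positive control.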

RAW264.7 [1] = experiment: Cytotoxicity against mouse RAW264.7 cells up to 50 uM by MTT assay; type: cell-based; conditions: raw264.7, 50 µM
Method in brief: (§2)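 Cells kept in high-glucose DMEM with 10% heat-inactivated FBS, streptomycin, amphotericin B, 37 °C, 5% CO2; exponential-phase cells seeded ~1.0 × 10^4/well, grown 12 h, then exposed to serial dilutions of compound; medium-only controls. Viability by MTT, absorbance 490 nm.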

Staphylococcus aureus = experiment: Antibacterial activity against Staphylococcus aureus ATCC 12600 by Whatman paper based disk diffusion assay; type: functional, organism-based; method in brief: as §1
NCI-H460 = experiment: Cytotoxicity against human NCI-H460 cells up to 50 uM by MTT assay; type: functional, cell-based; method in brief: as §2
Pseudomonas aeruginosa = experiment: Antibacterial activity against Pseudomonas aeruginosa ATCC 9721 by Whatman paper based disk diffusion assay; type: functional, organism-based; method in brief: as §1
RAW264.7 [2] = experiment: Inhibition of LPS-induced NO production in mouse RAW264.7 cells preincubated for 1 hr followed by LPS stimulation measured after 24 hrs by Griess reagent based assay; type: functional, cell-based; conditions: time 25.0 hrs
Method in brief: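 Murine macrophages seeded ~1 × 10^4/well, grown 12 h, pretreated with compound 1 h, then LPS 25 ng/mL added for 24 h. Supernatant nitrite measured by Griess reagent (1:1, 37 °C, 15 min, dark), absorbance 520 nm, quantified against 0–100 μM sodium nitrite standards; mean ± SD of independent experiments, t-test, p < 0.05.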

MCF7 = experiment: Cytotoxicity against human MCF7 cells up to 50 uM by MTT assay; type: functional, cell-based; method in brief: as §2
Bacillus subtilis = experiment: Antibacterial activity against Bacillus subtilis ATCC 6051 by Whatman paper based disk diffusion assay; type: functional, organism-based; method in brief: as §1
HeLa = experiment: Cytotoxicity against human HeLa cells up to 50 uM by MTT assay; type: functional, cell-based; method in brief: as §2

Structure (SMILES)	Activity (Escherichia coli)	Activity (RAW264.7 [1])	Activity (Staphylococcus aureus)	Activity (NCI-H460)	Activity (Pseudomonas aeruginosa)	inhibition (RAW264.7 [2])	Activity (MCF7)	Activity (Bacillus subtilis)	Activity (HeLa)
CC(=O)[C@@H](C)[C@@H]1O[C@@H](CCO)c2cc(C)ccc2[C@@H]1C	inactive	Non-Toxic	inactive	inactive	inactive	Dose-dependent effect	inactive	inactive	inactive
CC(=O)[C@@H](C)[C@H](O)[C@@H](C)c1ccc(C)cc1/C=C/CO	inactive	Non-Toxic	inactive	inactive	inactive	Dose-dependent effect	inactive	inactive	inactive
C=C[C@H](O)c1cc(C)ccc1[C@H](C)[C@@H](O)[C@H](C)C(C)=O	inactive	Non-Toxic	inactive	inactive	inactive	Dose-dependent effect	inactive	inactive	inactive
CC(=O)[C@@H](C)[C@@H]1O[C@H](CCO)c2cc(C)ccc2[C@@H]1C	inactive	Non-Toxic	inactive	inactive	inactive	Dose-dependent effect	inactive	inactive	inactive
